Test results reported in ChEMBL document CHEMBL1142664, “Synthesis and biological evaluation of a new series of 2,3,5-substituted [1,2,4]-thiadiazoles as modulators of adenosine A1 receptors and their molecular mechanism of action” (J Med Chem, 2005).

Columns and labels:
[1] = molecular target: T1, Adenosine receptor A1 (Homo sapiens) (UniProt P30542); test: Dissociation constant for [3H]-CCPA binding to Adenosine A1 receptor in the presence of compound
T1 sequence (whole entry): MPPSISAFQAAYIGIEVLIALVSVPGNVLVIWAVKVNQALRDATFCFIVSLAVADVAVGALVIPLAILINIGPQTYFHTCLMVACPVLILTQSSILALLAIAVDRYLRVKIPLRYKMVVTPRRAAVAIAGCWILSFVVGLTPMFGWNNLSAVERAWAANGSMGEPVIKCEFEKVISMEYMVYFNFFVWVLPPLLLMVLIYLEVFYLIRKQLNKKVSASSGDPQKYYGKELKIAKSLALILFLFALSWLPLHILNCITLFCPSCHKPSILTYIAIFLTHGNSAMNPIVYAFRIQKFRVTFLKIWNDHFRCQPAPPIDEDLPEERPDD
In short: (§1)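 Kinetics on membranes (30 µg) from CHO cells expressing recombinant human A1 receptors, using [3H]CCPA at 1 nM, with or without compound. Association was started by adding membranes to the radioligand. For dissociation, membranes were preloaded with radioligand for 60 min at 25 °C, then 100 µM 8-cyclopentyltheophylline was added. Bound ligand was separated by GF/B filtration and counted by scintillation; t1/2 and rate constants were derived.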

[2] = molecular target: T1, Adenosine receptor A1 (Homo sapiens); test: Association constant for [3H]CCPA binding to Adenosine A1 receptor in the presence of compound; in short: as §1
[3] = molecular target: T1, Adenosine receptor A1 (Homo sapiens); test: Association half life for [3H]-CCPA binding to Adenosine A1 receptor in the presence of compound; in short: as §1
[4] = molecular target: T1, Adenosine receptor A1 (Homo sapiens); test: Dissociation half life for [3H]CCPA binding to Adenosine A1 receptor in the presence of compound; in short: as §1
[5] = molecular target: T1, Adenosine receptor A1 (Homo sapiens); test: Inhibition of [3H]CCPA binding to human Adenosine A1 receptor at 10e-6 M
In short: (§2)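 Human A1 receptors expressed in CHO-cell membranes, incubated 60 min at 25 °C in 50 mM Tris-HCl (pH 7.4) with the compound at a fixed concentration. Conditions were [3H]CCPA ~1.0 nM with 20 µg protein, or [3H]DPCPX ~1.6 nM with 10 µg protein. Nonspecific binding was defined with 10 µM DPCPX, and samples were filtered and counted. Results are % specific binding remaining, as means of three experiments in duplicate.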

[6] = molecular target: T1, Adenosine receptor A1 (Homo sapiens); test: Inhibition of [3H]CCPA binding to human Adenosine A1 receptor at 10e-7 M; in short: as §2
[7] = molecular target: T1, Adenosine receptor A1 (Homo sapiens); test: Inhibition of [3H]DPCPX binding to human Adenosine A1 receptor at 10e-6 M; in short: as §2
[8] = molecular target: T1, Adenosine receptor A1 (Homo sapiens); test: Dissociation half life of [3H]CCPA binding to Adenosine A1 receptor; in short: as §1
[9] = molecular target: T1, Adenosine receptor A1 (Homo sapiens); test: Association half life for [3H]CCPA binding to Adenosine A1 receptor in the presence of compound; in short: as §1

Koff [1]	k on [2]	T1/2 [3]	T1/2 [4]	Specific binding [5]	Specific binding [6]	Specific binding [7]	T1/2 [8]	T1/2 [9]	SMILES
0.000933 s⁻¹	5.83e+06 M⁻¹ s⁻¹	2 min	12.4 min	16%	97%	122%			C/N=c1\nc(C2C=CC=CC2)n(C2C=CC=CC2)s1 (configuration not stated)
0.000967 s⁻¹	4.17e+06 M⁻¹ s⁻¹			25%	100%	123%	12 min	2.9 min	c1ccc(-c2n/c(=N/C3CCCC3)sn2-c2ccccc2)cc1
				20%	99%	134%			CC/N=c1/nc(-c2ccccc2)n(-c2ccccc2)s1
				29%	97%	142%			Cc1cccc(-n2s/c(=N/CCCO)nc2-c2ccccc2)c1
				23%	97%	126%			CC(C)/N=c1/nc(-c2ccccc2)n(-c2ccccc2)s1
				66%	104%	106%			c1ccc(/N=c2/nc(-c3ccccc3)n(-c3ccccc3)s2)cc1
				23%	96%	132%			C/N=c1/nc(-c2ccccc2)n(-c2cccc(C)c2)s1
				36%	99%	114%			CCCC/N=c1/nc(-c2ccccc2)n(-c2cccc(C)c2)s1
				27%	106%	127%			OCCC/N=c1/nc(-c2ccccc2)n(-c2ccccc2)s1
				24%	100%	125%			CC/N=c1/nc(-c2ccccc2)n(-c2cccc(C)c2)s1
				89%	96%	107%			Cc1cccc(-n2s/c(=N\c3ccccc3)nc2-c2ccccc2)c1
				29%	100%	121%			Cc1cccc(-n2s/c(=N\C(C)C)nc2-c2ccccc2)c1
				26%	98%	135%			CCC/N=c1/nc(-c2ccccc2)n(-c2ccccc2)s1
				29%	97%	126%			CCC/N=c1/nc(-c2ccccc2)n(-c2cccc(C)c2)s1
				43%	101%	124%			c1ccc(C/N=c2\nc(-c3ccccc3)n(-c3ccccc3)s2)cc1
				66%	99%	116%			Cc1cccc(-n2s/c(=N\Cc3ccccc3)nc2-c2ccccc2)c1
				35%	96%	101%			Cc1cccc(-n2s/c(=N/C3CCCC3)nc2-c2ccccc2)c1
				27%	101%	126%			CCCC/N=c1/nc(-c2ccccc2)n(-c2ccccc2)s1
